Like-named read-outs stand apart in the source and are kept apart here.
Columns and labels:
[1] = format: in vivo, human
How it was run: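 Routine TDM of trough serum sunitinib and N-desethyl sunitinib in one patient, reported as total concentration (the sum of both); the clinical target trough is 50-100 ng/ml. Sampling: immediately before dasatinib and on days 7, 32, 70 and 84. Sunitinib was given orally at 14 days on/7 days off: 50 mg/day, 37.5 mg/day from day 18, then 50/37.5 mg/day alternately from day 81.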

[2] = cited from earlier work
[3] = format: in vivo, human; remark: listed apart in the source
How it was run: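 Serum from the patient was taken 8 h after dasatinib dosing, using the residue of samples drawn for sunitinib TDM, and assayed later by LC-MS/MS (LLOQ 0.5 ng/ml). Samples were from days 7, 32 and 84. Oral dasatinib was given at 60 mg/day, then 50 mg/day from day 28, alongside sunitinib; esomeprazole magnesium was a concomitant drug.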

CYP3A4 = settings: cited from earlier work
[4] = tested on: chronic myeloid leukemia (CML); assay: Response of chronic myeloid leukemia to dasatinib in the patient; format: in vivo, human; settings: day 154 after starting dasatinib; BCR::ABL1^IS≤1%
How it was run: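 Patient with chronic-phase CML took oral dasatinib at 60 mg/day from day 1. Cytogenetic response was defined as BCR::ABL1IS≤1% and assessed on day 154.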

[5] = rats; ketoconazole combined with sunitinib; cited from earlier work
Adverse events = format: in vivo, human; settings: day -30; sunitinib 50 mg/day alone
How it was run: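 Single patient with metastatic renal cell carcinoma on oral sunitinib monotherapy, 14 days on/7 days off, before dasatinib started (day 1). Adverse events graded by CTCAE. Hand-foot skin reaction was managed with heparinoid cream and diarrhea with bifidobacterial powder.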

[6] = clinical practice, sum of sunitinib and N-desethyl sunitinib; cited from earlier work
[7] = tested on: metastatic renal cell carcinoma (mRCC); assay: Course of metastatic renal cell carcinoma under sunitinib in the patient; format: in vivo, human; settings: day 186; led to change from sunitinib to axitinib
[8] = day 7, sunitinib 50 mg/day with dasatinib 60 mg/day
[9] = day 32, sunitinib 37.5 mg/day with dasatinib 50 mg/day
[10] = day 84, sunitinib 50.0 and 37.5 mg/day alternately with dasatinib 50 mg/day
[11] = immediately before starting dasatinib, sunitinib 50 mg/day alone, 14 days on/7 days off

## CCNCCNC(=O)c1c(C)[nH]c(/C=C2\C(=O)Nc3ccc(F)cc32)c1C [N-desethyl sunitinib]
[1]; [8]
  trough serum concentration: 12.2 ng/mL
[1]; [9]
  trough serum concentration: 4.7 ng/mL
[1]; [10]
  trough serum concentration: 7.4 ng/mL
[1]; [11]
  trough serum concentration: 13.7 ng/mL

## Cc1nc(Nc2ncc(C(=O)Nc3c(C)cccc3Cl)s2)cc(N2CCN(CCO)CC2)n1 [dasatinib]
[2]
  solubility: pH-dependent
[3]; day 7, 8 h after administration, dasatinib 60 mg/day with sunitinib
  dasatinib serum concentration: 1.16 ng/mL
[3]; day 84, 8 h after administration, dasatinib 50 mg/day with sunitinib
  dasatinib serum concentration: 2.75 ng/mL
[3]; male, human, serum, oral, 50 mg/day
  concentration at 8 h: 3 ng/mL
CYP3A4
  CYP3A4 inhibition: moderate
[1]; day 7 versus before dasatinib, sunitinib 50 mg/day
  effect of dasatinib combination on sunitinib serum concentration: no change
[4]
  response for CML: complete cytogenetic response

## CC(=O)N1CCN(c2ccc(OCC3COC(Cn4ccnc4)(c4ccc(Cl)cc4Cl)O3)cc2)CC1 (centres unmarked) [ketoconazole]
[5]
  effect of combination on the concentration of sunitinib: significantly increased

## CCN(CC)CCNC(=O)c1c(C)[nH]c(/C=C2\C(=O)Nc3ccc(F)cc32)c1C [sunitinib]
Adverse events
  diarrhea, CTCAE grade: 1
  hand-foot skin reaction (HFSR), CTCAE grade: 1
[6]
  target trough concentration as total sunitinib concentration: 50 to 100 ng/mL
[7]
  course of RCC metastases: pancreatic and left adrenal metastases were enlarged
[1]; [8]
  trough serum concentration: 64.9 ng/mL
[1]; [9]
  trough serum concentration: 28.6 ng/mL
[1]; [10]
  trough serum concentration: 38.7 ng/mL
[1]; [11]
  trough serum concentration: 63.7 ng/mL
